Experimental data taken from ChEMBL document CHEMBL3044648, “Quantitative structure-activity relationships of monoterpenoid binding activities to the housefly GABA receptor” (2012).

Legend:
[1] = molecular target: T1, GABA receptor subunit (Musca domestica) (UniProt Q75NA5); assay: Displacement of [3H]TBOB binding to GABA receptor in Musca domestica (house fly) heads homogenates assessed as [3H]TBOB binding at 500 uM incubated for 90 min by scintillation counting method
T1 sequence (whole entry): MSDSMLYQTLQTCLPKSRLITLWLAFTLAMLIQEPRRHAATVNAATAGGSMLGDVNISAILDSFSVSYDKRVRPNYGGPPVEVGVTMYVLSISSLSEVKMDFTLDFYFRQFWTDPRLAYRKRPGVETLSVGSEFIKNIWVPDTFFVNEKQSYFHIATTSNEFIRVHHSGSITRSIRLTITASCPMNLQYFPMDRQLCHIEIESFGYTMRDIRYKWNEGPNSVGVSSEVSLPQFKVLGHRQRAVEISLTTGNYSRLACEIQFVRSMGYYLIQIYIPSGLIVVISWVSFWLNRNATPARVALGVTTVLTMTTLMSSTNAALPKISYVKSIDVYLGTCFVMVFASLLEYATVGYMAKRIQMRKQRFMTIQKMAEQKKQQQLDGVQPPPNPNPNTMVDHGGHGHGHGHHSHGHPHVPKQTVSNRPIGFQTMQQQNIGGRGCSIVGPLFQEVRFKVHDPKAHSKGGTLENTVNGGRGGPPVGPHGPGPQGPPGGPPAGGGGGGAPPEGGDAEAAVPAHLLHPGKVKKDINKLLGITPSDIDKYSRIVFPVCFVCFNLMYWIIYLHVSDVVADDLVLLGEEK
Method in brief: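 House fly head membranes (homogenized in 10 mM Tris-HCl pH 7.5 with 0.25 M sucrose, pelleted at 25,000xg, resuspended in 10 mM phosphate pH 7.5 with 300 mM NaCl); 20 µg protein incubated 90 min at 20 °C with 4 nM [³H]-TBOB and 500 µM monoterpenoid; GF/B filtration; nonspecific binding with 100 µM picrotoxin; specific binding as % of untreated; at least three repeats, mean ± SEM.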

Musca domestica = assay: Toxicity to Musca domestica (house fly) applied to pronotum assessed as compound level per fly causing insect mortality measured after 24 hr; type: functional

Row | Structure (SMILES) | Activity [1] | LD50 (Musca domestica)
1 | CC1=CC[C@@H](C(C)(C)O)CC1 | 95% | –
2 | Cc1ccc(C(C)C)c(O)c1 | 180% | –
3 | O=C(O)/C=C/c1ccccc1 | 101% | –
4 | CC(C)[C@H]1CC[C@H](C)CC1=O (relative stereo) | 86% | –
5 | CC(C)C12CCC(C)(CC1)O2 [1,4-CINEOLE] | 117% | 151.7 µg
6 | CC12CCC(CC1=O)C2(C)C (stereo not given) [CAMPHOR] | 70% | 149.5 µg
7 | Cc1ccc(C(C)C)cc1O [CARVACROL] | 156% | 60.1 µg
8 | CC(C)=CCC[C@@H](C)CC=O [CITRONELLAL] | 92% | 46.8 µg
9 | CC(C)=CCCC(C)CC(=O)O (stereo not given) [CITRONELLIC ACID] | 138% | 25.2 µg
10 | C=C(C)[C@H]1CC=C(C)CC1 [D-LIMONENE] | 86% | 89.4 µg
11 | CC12CCC(CC1)C(C)(C)O2 [EUCALYPTOL] | 122% | 63.2 µg
12 | C=CCc1ccc(O)c(OC)c1 [EUGENOL] | 88% | 46.4 µg
13 | C=C(C)C1CCC2(C)OC2C1 (stereo not given) [LIMONENE OXIDE] | 141% | 67.8 µg
14 | C=CC(C)(O)CCC=C(C)C (stereo not given) [LINALOOL] | 124% | 72.3 µg
15 | CC1CCC(C(C)C)C(O)C1 (stereo not given) [MENTHOL] | 80% | 128.9 µg
16 | COC(=O)c1ccccc1O [METHYL SALICYLATE] | 103% | 41.2 µg
17 | Cc1ccc(C(C)C)cc1 [P-CYMENE] | 90% | 94.7 µg
18 | CCC(=O)OCCc1ccccc1 [PHENETHYL PROPIONATE] | 95% | 66.6 µg
19 | O=Cc1ccc2c(c1)OCO2 [PIPERONAL] | 93% | 36.1 µg
20 | CC(C)=C1CC[C@@H](C)CC1=O [PULEGONE] | 132% | 92.2 µg
21 | C=CCc1ccc2c(c1)OCO2 [SAFROLE] | 43% | 18.3 µg
22 | COc1cc(C=O)ccc1O [VANILLIN] | 82% | >500 µg
